# Measurements collected from several papers.
# Compare with care: the assays were run in different laboratories.
# Target: Protein-tyrosine kinase 6 (PTK6, Homo sapiens, UniProt Q13882)
SMILES,test,setting,remaining binding [%]
COc1ccnn2ncc(-c3ccnc(N(C)C)n3)c12,binding,1 µM,100
C=CC(=O)N1CCC(C(=O)NCC(=O)N2CCN(c3nc(-c4cnc(N)nc4C(F)F)nc(N4CCOCC4)n3)CC2)CC1,"binding, competition with immobilised ligand",1 µM,100
Cc1c(NC(=O)c2cc(C(N)=O)nc3cc(F)ccc23)c(C(F)(F)F)nn1Cc1ccc(C#N)cc1,"cell-free assay, competition with immobilised ligand",1 µM,100
C[C@@H]1CCN(c2nccc(-c3cnn4ncccc34)n2)C1,binding,1 µM,100
O=C(Nc1c[nH]nc1C(=O)NC1CCNCC1)c1cc(F)cc(F)c1,"binding, competition with immobilised ligand",1 µM,100
F[C@@H]1CCN(c2nccc(-c3cnn4ncccc34)n2)C1,binding,1 µM,89
O=C(c1ccc(Nc2ncc(Cl)c(-c3ccc(Cl)s3)n2)cc1)N1CCC(N2CCCC2)CC1,"binding, competition with immobilised ligand",1 µM,79
c1cnn2ncc(-c3ccnc(N4CCC45COC5)n3)c2c1,binding,1 µM,83
COc1ncc2cc3ccccc3nc2c1C#N,"cell-free assay, competition with immobilised ligand",5 µM,100
CCOC(=O)c1cc2cc(-c3cc(C(=O)NCc4ccc(C(=O)O)cc4)nn3C)ccc2[nH]1,"cell-free assay, competition with immobilised ligand",0.1 µM,98
c1cncc(-c2cccc(Nc3nccc(NC4CCCCC4)n3)c2)c1,"binding, competition with immobilised ligand",10 µM,80
COc1cnc(Nc2cccc(S(N)(=O)=O)c2)nc1N1CCN(c2ccccc2)CC1,"binding, competition with immobilised ligand",1 µM,100
Nc1c(C(=O)NCc2ccc(C(=O)NCCCC3CCCCC3)cc2)cnn1-c1ccccc1,"cell-free assay, competition with immobilised ligand",0.1 µM,96
Nc1ncc2c(n1)-c1c([nH]c3ccc(C#CC4CC4)cc13)CCCC2,"binding, competition with immobilised ligand",1 µM,97
CCC(=O)N[C@@H]1CC[C@H](C(=O)N(C)c2ccc(-c3nc4ccccc4o3)cc2)C1,"cell-free assay, competition with immobilised ligand",1 µM,90
COc1cnc(Nc2cccc(S(N)(=O)=O)c2)nc1N1CCN(c2ccccc2)C(=O)C1,"binding, competition with immobilised ligand",1 µM,100
COc1cc(-c2cn(C3CCc4ccccc4N(CC(F)(F)F)C3=O)nn2)ccc1-n1ccc(C)n1 (stereo not drawn),"cell-free assay, competition with immobilised ligand",1 µM,100
CN(C)c1ncc(F)c(-c2cnn3ncccc23)n1,binding,1 µM,99
CN(C)c1ncnc(-c2ccc3nc(Nc4cc(CN5CCN(C(=O)CC(F)(F)F)CC5)ccn4)[nH]c3c2)c1Cl,"cell-free assay, competition with immobilised ligand",1 µM,86
CC1CCCN1c1nccc(-c2cnn3ncccc23)n1 (stereo not drawn),binding,1 µM,89
O=C(c1ccc(Nc2nccc(-c3cc4ccccc4s3)n2)cc1)N1CCC(N2CCCC2)CC1,"binding, competition with immobilised ligand",1 µM,65
